ChEMBL document CHEMBL1131429, “Nitrogen-carbon-linked (azolylphenyl)oxazolidinones with potent antibacterial activity against the fastidious gram-negative organisms Haemophilus influenzae and Moraxella catarrhalis” (J Med Chem, 1998)
In brackets after ≈: the same amount, converted by molar mass.

Tests used:
[1] = test system: Staphylococcus epidermidis; assay: The compound was evaluated for its anti-bacterial activity against methicillin resistant Staphylococcus epidermidis; assay type: functional
In short: (§1)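 MIC determined in vitro by standard agar dilution against bacterial isolates.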

[2] = test system: Enterococcus faecalis; assay: The compound was evaluated for its anti-bacterial activity against Enterococcus faecalis UC 9217; assay type: functional
In short: (§2)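 MICs were determined by standard agar dilution against a panel of Gram-positive and Gram-negative isolates.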

[3] = test system: Streptococcus pneumoniae; assay: The compound was evaluated for its anti-bacterial activity against Streptococcus pneumoniae UC 9912; assay type: functional; in short: as §2
[4] = test system: Moraxella catarrhalis; assay: The compound was evaluated for its anti-bacterial activity against Moraxella catarrhalis UC 30610; assay type: functional; in short: as §2
[5] = test system: Haemophilus influenzae; assay: The compound was evaluated for its anti-bacterial activity against Haemophilus influenzae UC 30063; assay type: functional; in short: as §2
[6] = test system: Staphylococcus aureus; assay: The compound was evaluated for its control effective dose against Staphylococcus aureus UC 9213; assay type: functional
[7] = test system: Staphylococcus aureus; assay: The compound was evaluated for its anti-bacterial activity against methicillin susceptible Staphylococcus aureus; assay type: functional; in short: as §1
[8] = test system: Staphylococcus aureus; assay: The compound was evaluated for its effective dose against Staphylococcus aureus UC 9213; assay type: functional
[9] = test system: Staphylococcus aureus; assay: The compound was evaluated for its anti-bacterial activity against methicillin resistant Staphylococcus aureus; assay type: functional; in short: as §1
[10] = terminal disposition half-life was evaluated in male Dawley rats at a dose of 42.9 mg/kg when taken peroral; assay type: ADME, organism-based; design: dose 42.9 mg/kg, route oral; conditions: Sprague-Dawley, rat, in vivo, po
In short: (§3)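 Single intravenous or oral doses were given to male Sprague-Dawley rats (n = 3), with plasma sampled to give Cmax and tmax. Vss was calculated as dose·AUMC/AUC², clearance as dose/AUC, and F as (AUC/dose)po/(AUC/dose)iv × 100, assuming linear PK. t1/2β is the harmonic mean terminal half-life. The oral entries show the iv half-life because the po half-life was not calculable.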

[11] = test system: Rattus norvegicus; assay: Dawley rats 9.9 mg/kg when taken intravenously; assay type: functional; conditions: route intravenous; in short: as §3
[12] = Absolute oral bioavailability was evaluated n male Dawley rats at a dose of 42.9 mg/kg when taken peroral; assay type: ADME, organism-based; conditions: Sprague-Dawley, rat, in vivo; in short: as §3
[13] = terminal disposition half-life was evaluated in male Dawley rats at 9.9 mg/kg when taken intravenously; assay type: ADME, organism-based; design: dose 9.9 mg/kg, route intravenous; conditions: Sprague-Dawley, rat, in vivo, iv; in short: as §3
[14] = steady-state volume of distribution was evaluated in male Dawley rats; assay type: ADME, organism-based; conditions: Sprague-Dawley, rat, in vivo, read-out: Vss; in short: as §3
[15] = test system: Streptococcus pneumoniae; assay: The compound was evaluated for its effective dose against Streptococcus pneumoniea UC 15087; assay type: functional
[16] = test system: Rattus norvegicus; assay: Dawley rats at a dose of 42.9 mg/kg when taken peroral; assay type: functional; conditions: route oral; in short: as §3
[17] = test system: Streptococcus pneumoniae; assay: The compound was evaluated for its control effective dose against Streptococcus pneumoniea UC 15087; assay type: functional
[18] = test system: Rattus norvegicus; assay: tmax was evaluated in male Dawley rats at a dose of 42.9 mg/kg when taken perorally; assay type: functional, organism-based; design: dose 42.9 mg/kg; in short: as §3
[19] = Cmax was evaluated in male Dawley rats at a dose of 42.9 mg/kg when taken perorally; assay type: ADME, organism-based; design: dose 42.9 mg/kg, route oral; conditions: Sprague-Dawley, rat, in vivo, po; in short: as §3
[20] = Cmax was evaluated in male Dawley rats at a dose of 9.9 mg/kg when taken intravenously; assay type: ADME, organism-based; design: dose 9.9 mg/kg, route intravenous; conditions: Sprague-Dawley, rat, in vivo, iv; in short: as §3
[21] = test system: Rattus norvegicus; assay: Dawley rats at a dose of 10 mg/kg when taken intravenously; assay type: functional; conditions: route intravenous
[22] = Steady-state volume distribution was evaluated in male Dawley rats at a dose of 10 mg/kg when taken intravenously; assay type: ADME, organism-based; design: dose 10 mg/kg, route intravenous; conditions: Sprague-Dawley, rat, in vivo, iv, read-out: Vss
[23] = Cmax was evaluated in male Dawley rats at a dose of 25 mg/kg when taken perorally; assay type: ADME, organism-based; design: dose 25 mg/kg, route oral; conditions: Sprague-Dawley, rat, in vivo, po
[24] = test system: Rattus norvegicus; assay: tmax was evaluated in male Dawley rats at a dose of 25 mg/kg when taken perorally; assay type: functional, organism-based; design: dose 25 mg/kg
[25] = Cmax was evaluated in male Dawley rats at a dose of 9.0 mg/kg when taken intravenously; assay type: ADME, organism-based; design: dose 9 mg/kg, route intravenous; conditions: Sprague-Dawley, rat, in vivo, iv; in short: as §3
[26] = terminal disposition half-life was evaluated in male Dawley rats at a dose of 46.8 mg/kg when taken peroral; assay type: ADME, organism-based; design: dose 46.8 mg/kg, route oral; conditions: Sprague-Dawley, rat, in vivo, po; in short: as §3
[27] = tmax was evaluated in male Dawley rats at a dose of 46.8 mg/kg when taken perorally; assay type: ADME, organism-based; design: dose 46.8 mg/kg, route oral; conditions: Sprague-Dawley, rat, in vivo, po; in short: as §3
[28] = test system: Rattus norvegicus; assay: Dawley rats at a dose of 9.0 mg/kg when taken intravenously; assay type: functional; conditions: route intravenous; in short: as §3
[29] = Absolute oral bioavailability was evaluated n male Dawley rats at a dose of 46.8 mg/kg when taken peroral; assay type: ADME, organism-based; conditions: Sprague-Dawley, rat, in vivo; in short: as §3
[30] = terminal disposition half-life was evaluated in male Dawley rats at a dose of 9.0 mg/kg when taken intravenously; assay type: ADME, organism-based; design: dose 9 mg/kg, route intravenous; conditions: Sprague-Dawley, rat, in vivo, iv; in short: as §3
[31] = Steady-state volume of distribution was evaluated in male Dawley rats at a dose of 9.0 mg/kg when taken intravenously; assay type: ADME, organism-based; design: dose 9 mg/kg, route intravenous; conditions: Sprague-Dawley, rat, in vivo, iv, read-out: Vss; in short: as §3
[32] = Cmax was evaluated in male Dawley rats at a dose of 46.8 mg/kg when taken perorally; assay type: ADME, organism-based; design: dose 46.8 mg/kg, route oral; conditions: Sprague-Dawley, rat, in vivo, po; in short: as §3
[33] = test system: Rattus norvegicus; assay: Dawley rats at a dose of 46.8 mg/kg when taken peroral; assay type: functional; conditions: route oral; in short: as §3

| Structure (SMILES) | MIC [1] | MIC [2] | MIC [3] | MIC [4] | MIC [5] | ED50 [6] | MIC [7] | ED50 [8] | MIC [9] | further results |
| --- | --- | --- | --- | --- | --- | --- | --- | --- | --- | --- |
| CC(=O)NC[C@H]1CN(c2ccc(-n3ccc(C=O)c3)c(F)c2)C(=O)O1 | < 0.125 µg/mL | 0.25 µg/mL (≈ 0.724 µM) | < 0.125 µg/mL | 1 µg/mL (≈ 2.9 µM) | 2 µg/mL (≈ 5.79 µM) | 1.7 mg/kg/day | 0.25 µg/mL (≈ 0.724 µM) | >20 mg/kg/day | 0.25 µg/mL (≈ 0.724 µM) |  |
| CC(=O)NC[C@H]1CN(c2ccc(-n3ccc(C#N)c3)c(F)c2)C(=O)O1 | < 0.125 µg/mL | 0.25 µg/mL (≈ 0.73 µM) | < 0.125 µg/mL | 1 µg/mL (≈ 2.92 µM) | 4 µg/mL (≈ 11.7 µM) | 4 mg/kg/day | 0.5 µg/mL (≈ 1.46 µM) | 1.9 mg/kg/day | 0.25 µg/mL (≈ 0.73 µM) | half-life [10]: 5.14 h; CL/F [11]: 1.18 mL/min/kg; bioavailability [12]: 92%; half-life [13]: 5.15 h; Vd [14]: 0.52 L/kg; ED50 [15]: 0.6 mg/kg/day; CL/F [16]: 1.43 mL/min/kg; ED50 [17]: 1.4 mg/kg/day; Tmax [18]: 10 h; Cmax [19]: 31 µM; Cmax [20]: 26.1 µM |
| CC(=O)NC[C@H]1CN(c2ccc(-n3cc(C(N)=O)cn3)c(F)c2)C(=O)O1 | 4 µg/mL (≈ 11.1 µM) | > 16 µg/mL | 0.5 µg/mL (≈ 1.38 µM) | > 16 µg/mL | > 16 µg/mL |  | > 16 µg/mL |  |  |  |
| CN[C@H](CC(C)C)C(=O)N[C@H]1C(=O)N[C@@H](CC(N)=O)C(=O)N[C@H]2C(=O)N[C@H]3C(=O)N[C@H](C(=O)N[C@H](C(=O)O)c4cc(O)cc(O)c4-c4cc3ccc4O)[C@H](O)c3ccc(c(Cl)c3)Oc3cc2cc(c3O[C@@H]2O[C@H](CO)[C@@H](O)[C@H](O)[C@H]2O[C@H]2C[C@](C)(N)[C@H](O)[C@H](C)O2)Oc2ccc(cc2Cl)[C@H]1O [VANCOMYCIN] |  |  | 0.5 µg/mL (≈ 0.345 µM) | > 32 µg/mL | > 32 µg/mL |  |  |  |  |  |
| CCOC(=O)c1cnn(-c2ccc(N3C[C@H](CNC(C)=O)OC3=O)cc2F)c1 | 2 µg/mL (≈ 5.12 µM) | 4 µg/mL (≈ 10.2 µM) | 1 µg/mL (≈ 2.56 µM) | > 16 µg/mL | > 16 µg/mL |  | 4 µg/mL (≈ 10.2 µM) |  | 4 µg/mL (≈ 10.2 µM) |  |
| CC(=O)NC[C@H]1CN(c2ccc(N3CCOCC3)c(F)c2)C(=O)O1 [LINEZOLID] | 1 µg/mL (≈ 2.96 µM) |  |  | 8 µg/mL (≈ 23.7 µM) | 16 µg/mL (≈ 47.4 µM) |  |  |  |  | CL/F [21]: 10.5 mL/min/kg; Vd [22]: 0.72 L/kg; Cmax [23]: 15.8 µM; Tmax [24]: 0.3 h |
| CC(=O)NC[C@H]1CN(c2ccc(-n3cc(C#N)cn3)c(F)c2)C(=O)O1 | < 0.125 µg/mL | 0.5 µg/mL (≈ 1.46 µM) | < 0.125 µg/mL | 2 µg/mL (≈ 5.83 µM) | 4 µg/mL (≈ 11.7 µM) | 3.3 mg/kg/day | 0.5 µg/mL (≈ 1.46 µM) | 1.2 mg/kg/day | 0.5 µg/mL (≈ 1.46 µM) | Cmax [25]: 29.2 µM; half-life [26]: 5.35 h; Tmax [27]: 4 h; CL/F [28]: 1.04 mL/min/kg; bioavailability [29]: 80%; half-life [30]: 5.35 h; Vd [31]: 0.43 L/kg; ED50 [15]: 0.35 mg/kg/day; ED50 [17]: 3.2 mg/kg/day; Cmax [32]: 29.4 µM; CL/F [33]: 1.25 mL/min/kg |
| CC(=O)NC[C@H]1CN(c2ccc(-n3ccc(/C=N\O)c3)c(F)c2)C(=O)O1 | 0.25 µg/mL (≈ 0.694 µM) | 0.5 µg/mL (≈ 1.39 µM) | < 0.125 µg/mL | 1 µg/mL (≈ 2.78 µM) | 4 µg/mL (≈ 11.1 µM) | 2.6 mg/kg/day | 1 µg/mL (≈ 2.78 µM) | 5.5 mg/kg/day | 0.5 µg/mL (≈ 1.39 µM) |  |
| CC(=O)NC[C@H]1CN(c2ccc(N3CCN(C(=O)CO)CC3)c(F)c2)C(=O)O1 [EPEREZOLID] | 0.5 µg/mL (≈ 1.27 µM) | 2 µg/mL (≈ 5.07 µM) | 0.5 µg/mL (≈ 1.27 µM) | 8 µg/mL (≈ 20.3 µM) | 16 µg/mL (≈ 40.6 µM) |  | 4 µg/mL (≈ 10.1 µM) |  | 1 µg/mL (≈ 2.54 µM) |  |
